Results from different studies.
Lines come from different studies, so protocols differ.
MMP1: Interstitial collagenase (MMP1, Homo sapiens, UniProt P03956)
SLC5A7: High affinity choline transporter 1 (SLC5A7, Homo sapiens, UniProt Q9GZV3)
CASP9: Caspase-9 (CASP9, Homo sapiens, UniProt P55211)

| SMILES | target | read-out | mode | technique | tested at | inhibition [%] |
| --- | --- | --- | --- | --- | --- | --- |
| CN(C)C(=O)COC(=O)Cc1ccc(OC(=O)c2ccc(NC(=N)N)cc2)cc1 | MMP1 | enzyme activity | inhibitor | – | 10 µM | 3 |
| CN(CCN1CCC(OC(=O)Nc2ccccc2-c2ccccc2)CC1)C(=O)c1ccc(CN2CCC(C(N)=O)CC2)cc1 | SLC5A7 | ligand displacement | – | radioligand | 1 µM | -6 |
| COc1ccc(S(=O)(=O)N(CC(=O)NO)CC(C)C)cc1 | MMP1 | enzyme activity | inhibitor | – | 10 µM | 77 |
| COc1ccc(S(=O)(=O)N2CCCCC2)cc1C | SLC5A7 | ligand displacement | – | radioligand | 10 µM | < 30 |
| COc1cc(Nc2ncc(F)c(Nc3ccc4c(n3)NC(=O)C(C)(C)O4)n2)cc(OC)c1OC | Cyclin-dependent kinase-like 1 (CDKL1, Homo sapiens, UniProt Q00532) | binding | – | competition with immobilised ligand | 10 µM | 84 |
| CCOC(=O)c1ccc(OC(=O)CCCCCNC(=N)N)cc1 | MMP1 | enzyme activity | inhibitor | – | 10 µM | 2 |
| C#Cc1n[nH]c2c(-c3cn([C@@H](C)c4ccccc4)c(=O)[nH]c3=O)cc(F)cc12 | TRAF2 and NCK-interacting protein kinase (TNIK, Homo sapiens, UniProt Q9UKE5) | enzyme activity | inhibitor | – | 0.1 µM | -0.3 |
| COC(=O)CC[C@H](NC(=O)[C@H](CC(C)C)NC(=O)OCc1ccccc1)C(=O)N[C@@H](Cc1cnc[nH]1)C(=O)N[C@@H](CC(=O)OC)C(=O)CF | CASP9 | enzyme activity | inhibitor | – | 0.1 µM | 7 |
| COCc1c(-c2cc3cc(C)cc(OC)c3s2)c2c(N)ncnn2c1CN1CCNC(=O)C1 | Calcium-dependent protein kinase 1 (CDPK1, Plasmodium falciparum, UniProt P62344) | cell-free assay | – | competition with immobilised ligand | 1 µM | 93.3 |
| CCOC(=O)N1C[C@H]2C[C@@H]1C[C@@H]2c1ccc(-c2cc(C(=O)OCC(=O)N(C)C)cc3cc(-c4ccc(C(F)(F)F)cc4)ccc23)cc1 | P2Y purinoceptor 14 (P2RY14, Homo sapiens, UniProt Q15391) | cell-free assay | inhibitor | – | 10 µM | 12.2 |
| C#Cc1n[nH]c2c(-c3cn([C@@H](C)c4ccccn4)c(=O)[nH]c3=O)cc(F)cc12 | TGF-beta receptor type-1 (TGFBR1, Homo sapiens, UniProt P36897) | enzyme activity | inhibitor | – | 0.1 µM | 1.5 |
| N=C(N)c1ccc2cc(OC(=O)c3ccc(N=C(N)N)cc3)ccc2c1 | CASP9 | enzyme activity | inhibitor | – | 10 µM | 0 |
| C[C@H](C(=O)N[C@H]1COc2ccccc2[C@@H]1S(C)(=O)=O)c1ccc(F)cc1 | MMP1 | enzyme activity | inhibitor | – | 10 µM | 13 |
| Cc1ncc(C)n2nc(/C=C/c3nc(N4CCCC4)cc(N4CCOCC4)n3)nc12 | SLC5A7 | ligand displacement | – | – | 10 µM | 14 |
| Cn1cc(-c2cccc(N3CCc4c(sc5c4CC(C)(C)C5)C3=O)c2CO)cc(Nc2ccncn2)c1=O | Eukaryotic elongation factor 2 kinase (EEF2K, Homo sapiens, UniProt O00418) | enzyme activity | inhibitor | – | 1 µM | 2 |
| O=C(Nc1cccnn1)N1CCN([C@@H]2CCOc3cc(C(F)(F)F)ccc32)CC1 | Alpha-1B adrenergic receptor (ADRA1B, Homo sapiens, UniProt P35368) | cell-free assay | – | – | 20 µM | 5 |
